The values that follow come from ChEMBL document CHEMBL1122190, “Mammary tumor inhibiting effect of 3,3'-diacetoxy-alpha, beta-dialkylstilbenes and of related stilbene oxides” (1982).

Experiment [1] has as its system Rattus norvegicus. Briefly: Effect on DMBA-induced hormone-dependent mammary carcinoma tumor growth in rats at 2.0 mg/kg/day (number of tumors at test beginning).
For experiment [2], the system named is Rattus norvegicus. Briefly: Effect on DMBA-induced hormone-dependent mammary carcinoma tumor growth in rats at 1.0 mg/kg/day. It is filed as functional. The method in brief:
(§1)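 Female Sprague-Dawley rats received a single 20 mg DMBA dose by gastric intubation at 50 days of age. About 4 weeks later, rats bearing at least one tumor >140 mm² were grouped in tens. Compounds in olive oil were given sc 6 times a week for 28 days. Tumor area (length × width) was measured twice weekly.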

For experiment [3], the system named is Rattus norvegicus. The experiment in a line: Effect on DMBA-induced hormone-dependent mammary carcinoma tumor number in rats at 4.0 mg/kg/day. The format is functional. The method in brief: as §1
The target in experiment [4] is T1, Estrogen receptor (Mus musculus) (UniProt O08537+P19785). The experiment in a line: Percent inhibition of estrone-stimulated uterine growth in immature mouse at 2.5 ug dose. It is filed as functional. The method in brief:
(§2)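 Dorfman uterine weight test in immature female NMRI mice, ten per group, 20 days old and 10-12 g at start. Compounds were given in olive oil sc once daily for 3 days. Mice were killed 24 h after the last injection, and uteri were removed, dried at 100 °C for 24 h and weighed.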

Experiment [5] relates to Rattus norvegicus. Briefly: Percent remission of DMBA-induced hormone-dependent mammary carcinoma in rats at 1.0 mg/kg/day. The format is functional. The procedure, abridged: as §1
Experiment [6] deals with Rattus norvegicus. Briefly: Effect on DMBA-induced hormone-dependent mammary carcinoma tumor number in rats at 1.0 mg/kg/day. The format is functional. The method in brief: as §1
In experiment [7] the test system is Rattus norvegicus. The experiment in a line: Percent partial remission of DMBA-induced hormone-dependent mammary carcinoma in rats at 2.0 mg/kg/day. It is filed as functional. The procedure, abridged:
as §1

The test system of experiment [8] is Estrogen receptor (Bos taurus). Briefly: In vitro relative binding affinity for Estrogen receptor compared to [3H]estradiol.
In experiment [9] the test system is Mus musculus. Briefly: Effect on estrogen and progesterone receptors positive hormone-dependent postmenopausal human mammary carcinoma tumor growth in nude mice at 1.0 mg/kg/day dose. It is filed as functional. The method in brief: (§3)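 Nude mice carried serially transplanted hormone-dependent human mammary carcinoma. Compounds in olive oil were given sc 6 times a week for 4-5 weeks. Two tumor diameters were measured weekly, and size at treatment start was set as 1. Tumor size was averaged after 5 weeks of therapy.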

Experiment [10] has as its system Rattus norvegicus. The experiment in a line: Percent partial remission of DMBA-induced hormone-dependent mammary carcinoma in rats at 4.0 mg/kg/day. It is filed as functional. The method in brief: as §1
The target of experiment [11] is T1, Estrogen receptor (Mus musculus). The experiment in a line: Percent inhibition of estrone-stimulated uterine growth in immature mouse at 5 ug dose. The format is functional. The method in brief:
as §2

For experiment [12], the system named is Rattus norvegicus. Briefly: Percent progression of DMBA-induced hormone-dependent mammary carcinoma in rats at 1.0 mg/kg/day. The format is functional. The method in brief:
as §1

For experiment [13], the target named is T1, Estrogen receptor (Mus musculus). The experiment in a line: Percent inhibition of estrone-stimulated uterine growth in immature mouse at 50 ug dose. The format is functional. The procedure, abridged:
as §2

In experiment [14] the test system is Mus musculus. Briefly: Effect on estrogen and progesterone receptors positive hormone-dependent postmenopausal human mammary carcinoma tumor growth in nude mice at 2.0 mg/kg/day. It is filed as functional. The procedure, abridged:
as §3

Experiment [15] deals with Rattus norvegicus. The experiment in a line: Percent unchanged DMBA-induced hormone-dependent mammary carcinoma in rats at 1.0 mg/kg/day. The format is functional. The method in brief: as §1
Experiment [16] relates to Rattus norvegicus. Briefly: Percent unchanged DMBA-induced hormone-dependent mammary carcinoma in rats at 4.0 mg/kg/day. It is filed as functional. The method in brief: as §1
Experiment [17] relates to Rattus norvegicus. The experiment in a line: Effect on DMBA-induced hormone-dependent mammary carcinoma tumor growth in rats at 2.0 mg/kg/day. It is filed as functional. The procedure, abridged:
as §1

The subject of experiment [18] is Rattus norvegicus. The experiment in a line: Effect on DMBA-induced hormone-dependent mammary carcinoma tumor growth in rats at 4.0 mg/kg/day. It is filed as functional. The procedure, abridged:
as §1

Experiment [19] relates to Rattus norvegicus. Briefly: Percent progression of DMBA-induced hormone-dependent mammary carcinoma in rats at 4.0 mg/kg/day. It is filed as functional. The method in brief:
as §1

In experiment [20] the target is T1, Estrogen receptor (Mus musculus). Briefly: Antiuterotrophic activity in mice at 2.5 ug dose. The format is functional. The method in brief:
as §2

Experiment [21] shares this target. The experiment in a line: Percent inhibition of estrone-stimulated uterine growth in immature mouse at 25 ug dose. The format is functional. The procedure, abridged: as §2
The target is the same in experiment [22]. The experiment in a line: Antiuterotrophic activity in mice at 50 ug dose. It is filed as functional. The procedure, abridged: as §2
For experiment [23] the target is unchanged. The experiment in a line: Antiuterotrophic activity in mice at 25 ug dose. It is filed as functional. The method in brief: as §2
In experiment [24] the test system is Rattus norvegicus. The experiment in a line: Percent unchanged DMBA-induced hormone-dependent mammary carcinoma in rats at 2.0 mg/kg/day. The format is functional. The method in brief: as §1
In experiment [25] the test system is Rattus norvegicus. Briefly: Effect on DMBA-induced hormone-dependent mammary carcinoma tumor growth in rats at 4.0 mg/kg/day (initial tumor number). It is filed as functional. The method in brief: as §1
In experiment [26] the test system is Rattus norvegicus. The experiment in a line: Percent partial remission of DMBA-induced hormone-dependent mammary carcinoma in rats at 1.0 mg/kg/day. It is filed as functional. The procedure, abridged: as §1
In experiment [27] the test system is Rattus norvegicus. Briefly: Effect on DMBA-induced hormone-dependent mammary carcinoma tumor growth in rats at 1.0 mg/kg/day (initial tumor number). The format is functional. The method in brief:
as §1

In experiment [28] the test system is Rattus norvegicus. Briefly: Percent progression of DMBA-induced hormone-dependent mammary carcinoma in rats at 2.0 mg/kg/day. The format is functional. The method in brief: as §1
Experiment [29] has as its system Rattus norvegicus. Briefly: Percent remission of DMBA-induced hormone-dependent mammary carcinoma in rats at 4.0 mg/kg/day. The format is functional. The method in brief:
as §1

Experiment [30] relates to Rattus norvegicus. Briefly: Percent remission of DMBA-induced hormone-dependent mammary carcinoma in rats at 2.0 mg/kg/day. It is filed as functional. The method in brief:
as §1

In experiment [31] the test system is Rattus norvegicus. The experiment in a line: Effect on DMBA-induced hormone-dependent mammary carcinoma tumor number in rats at 2.0 mg/kg/day. The format is functional. The procedure, abridged: as §1
For experiment [32], the target named is T1, Estrogen receptor (Mus musculus). The experiment in a line: Antiuterotrophic activity in mice at 5 ug dose. The format is functional. The procedure, abridged:
as §2

Experiment [33] shares this target. The experiment in a line: Percent inhibition of estrone-stimulated uterine growth in immature mouse at 100 ug dose. It is filed as functional. The procedure, abridged:
as §2

The target is the same in experiment [34]. The experiment in a line: Antiuterotrophic activity in mice at 100 ug dose. It is filed as functional. The method in brief:
as §2

The target is the same in experiment [35]. Briefly: Uterotrophic activity in mice at 5 ug dose. The format is functional, tissue-based. The settings on record: Uterus. The method in brief:
(§4)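 Dorfman uterine weight test in immature female NMRI mice (20 days old at start, 10-12 g; ten per group). Compound given sc daily in olive oil for 3 days. Animals killed 24 h after last injection; uteri removed, dried at 100 °C for 24 h and weighed.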

Experiment [36] shares this target. The experiment in a line: Uterotrophic activity in mice at 50 ug dose. Particulars: Uterus. The format is functional, tissue-based. The procedure, abridged:
as §4

Experiment [37] shares this target. Briefly: Uterotrophic activity in mice at 100 ug dose. The format is functional, tissue-based. The settings on record: Uterus. The method in brief: as §2
The test system of experiment [38] is Mus musculus. The experiment in a line: Effect on estrogen and progesterone receptors positive hormone-dependent postmenopausal human mammary carcinoma tumor growth in nude mice at 2.8 mg/kg/day. It is filed as functional. The procedure, abridged: as §3
Experiment [39] concerns the target T1, Estrogen receptor (Mus musculus). Briefly: Uterotrophic activity in mice at 500 ug dose. The format is functional, tissue-based. The settings on record: Uterus. The procedure, abridged: as §4
Experiment [40] has the same target. The experiment in a line: Uterotrophic activity in mice at 10 ug dose. The format is functional, tissue-based. The settings on record: Uterus. The method in brief:
as §2

Experiment [41] concerns Mus musculus. The experiment in a line: Effect on estrogen and progesterone receptors positive hormone-dependent postmenopausal human mammary carcinoma tumor growth in nude mice at 2.6 mg/kg/day. It is filed as functional. The procedure, abridged:
as §3

Experiment [42] addresses T1, Estrogen receptor (Mus musculus). Briefly: Uterotrophic activity in mice at 1 ug dose. The format is functional, tissue-based. The settings on record: Uterus. The method in brief:
as §2

For experiment [43], the system named is Mus musculus. Briefly: Effect on estrogen and progesterone receptors positive hormone-dependent postmenopausal human mammary carcinoma tumor growth in nude mice at 3.0 mg/kg/day. The format is functional. The method in brief:
as §3

Experiment [44] addresses T1, Estrogen receptor (Mus musculus). The experiment in a line: Uterotrophic activity in mice at 1000 ug dose. The settings on record: Uterus. It is filed as functional, tissue-based. The procedure, abridged: as §4
Experiment [45] has as its system Mus musculus. Briefly: Effect on estrogen and progesterone receptors positive hormone-dependent postmenopausal human mammary carcinoma tumor growth in nude mice at 2.4 mg/kg/day. The format is functional. The method in brief: as §3

Each structure is given as a SMILES string.

T1 sequence (O08537 whole entry, looked up): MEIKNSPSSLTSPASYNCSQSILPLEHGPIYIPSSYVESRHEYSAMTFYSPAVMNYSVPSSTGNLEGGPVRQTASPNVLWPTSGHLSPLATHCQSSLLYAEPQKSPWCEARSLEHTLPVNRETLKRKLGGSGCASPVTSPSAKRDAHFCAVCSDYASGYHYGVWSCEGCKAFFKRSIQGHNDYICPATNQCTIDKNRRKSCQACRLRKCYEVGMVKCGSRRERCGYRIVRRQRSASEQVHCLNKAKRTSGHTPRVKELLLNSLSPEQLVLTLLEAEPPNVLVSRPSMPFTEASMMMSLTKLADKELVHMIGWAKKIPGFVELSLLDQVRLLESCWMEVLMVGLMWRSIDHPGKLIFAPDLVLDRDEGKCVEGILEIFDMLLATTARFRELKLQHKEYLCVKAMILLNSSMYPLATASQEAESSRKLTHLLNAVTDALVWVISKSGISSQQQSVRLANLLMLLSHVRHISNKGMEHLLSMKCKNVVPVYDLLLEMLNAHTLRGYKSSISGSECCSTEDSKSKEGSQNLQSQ
T1 sequence (P19785 whole entry, looked up): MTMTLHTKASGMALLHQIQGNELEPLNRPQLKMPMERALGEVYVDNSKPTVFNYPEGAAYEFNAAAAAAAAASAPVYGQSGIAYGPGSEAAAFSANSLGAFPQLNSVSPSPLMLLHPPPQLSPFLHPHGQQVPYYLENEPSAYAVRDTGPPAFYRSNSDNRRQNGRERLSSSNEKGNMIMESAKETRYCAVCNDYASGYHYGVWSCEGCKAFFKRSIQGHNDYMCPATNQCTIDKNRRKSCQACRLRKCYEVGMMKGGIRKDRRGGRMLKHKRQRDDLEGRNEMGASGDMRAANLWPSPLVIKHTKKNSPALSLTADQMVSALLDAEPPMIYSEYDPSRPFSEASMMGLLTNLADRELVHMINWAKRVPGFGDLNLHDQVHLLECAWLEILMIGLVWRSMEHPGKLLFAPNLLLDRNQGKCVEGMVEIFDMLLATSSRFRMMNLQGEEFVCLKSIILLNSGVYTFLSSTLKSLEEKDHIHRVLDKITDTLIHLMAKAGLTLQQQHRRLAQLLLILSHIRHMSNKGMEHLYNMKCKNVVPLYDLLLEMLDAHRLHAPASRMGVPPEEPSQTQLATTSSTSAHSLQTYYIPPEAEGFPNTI

Turning to `CC/C(=C(/CC)c1cccc(O)c1)c1cccc(O)c1`, in [1], the “Number of tumors at test beginning” value is 32. Also, the Tumors in experiment [2] turned out to be 40%; in [5] it was 15%; in [7] it was 26%; in experiment [10] it was 22%; in experiment [12] it was 24%; in [15] it was 38%. The Tumors in [16] stood at 32%; in [19] it was 19%; in experiment [24], 32%; in experiment [26], 23%; in experiment [28], 17%; in experiment [29], 27%. The Tumors in [30] is 25%. Further, the No. of tumors in experiment [3] turned out to be 17; in experiment [6], 34; in experiment [25], 37; in experiment [27] it was 32; in [31], 21. The inhibition is 18.7% in experiment [4], 48% in experiment [11], 45.1% in [13] and 42.8% in experiment [21]. The compound further returned an RBA in experiment [8] of 3.2%. Besides, the Tumor size in [9] amounted to 2.78; in experiment [14], 1.76. The Change in [17] is reported as 2%; in experiment [18] it was -26%. Also, the Effect worked out at 38.3 in experiment [20], 29.1 in experiment [22], 29.9 in experiment [23] and 28.1 in [32].

Consider `CCCC1(c2cccc(OC(C)=O)c2)OC1(CCC)c1cccc(OC(C)=O)c1` (stereo not given), for which the inhibition in [33] worked out at 0%; in experiment [11], 15.6%; in experiment [21], 7.8%. For the same compound, the Effect in [34] is 39.4; in [35], 21.8; in [36], 22.1; in experiment [37], 31.1; in [23], 36.3; in experiment [39] it was 33.3. For the same compound, the Effect in [32] came to 34.1. The compound also came in with an RBA in [8] of 1.7%. Moreover, the Tumor size in experiment [38] is recorded as 1.85.

On to `CCC1(c2cccc(OC(C)=O)c2)OC1(CC)c1cccc(OC(C)=O)c1` (stereo not given), for which the inhibition is 0% in experiment [33], 33.5% in experiment [11] and 22.6% in [13]. For the same compound, the Effect is 43.7 in experiment [34]; 30.3 in [40]; 33.4 in experiment [36]; 36.2 in [37]; 36.4 in experiment [22]; 22.2 in experiment [42]. The values for the Effect in [39] and in experiment [32] were 38.6 and 33.2, respectively. For the same compound, the RBA in experiment [8] turned out to be 4.2%. Further, the Tumor size in [41] is 2.38.

On to `CCCCC1(c2cccc(OC(C)=O)c2)OC1(CCCC)c1cccc(OC(C)=O)c1` (stereo not given), for which the inhibition was 0.4% in experiment [33], 38.8% in [11] and 2.2% in [13]. For the same compound, the Effect in experiment [34] is 42.4; in experiment [40] it was 19.8; in experiment [37] it was 34.3; in experiment [44] it was 35.5; in experiment [22] it was 42; in [32], 32.4. In addition, the RBA in experiment [8] was determined as 0.8%. In addition, the Tumor size in experiment [43] is recorded as 3.37.

As to `CC(=O)Oc1cccc(/C(C)=C(\C)c2cccc(OC(C)=O)c2)c1`, the RBA in experiment [8] came to 0.4%. In addition, the Tumor size in experiment [45] was found to be 3.42.
